# Pemphigus Ab inh = blocks pemphigus antibody binding to human desmoglein-3; P32926; DSG3-coupled beads, scFv-anti-DSG3-GFP binding, flow cytometry; stronger effect = lower value; binding (percent of control), % at 10 µM; actives 0.48% (n = 310,000); AID 588358;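 active = binding more than 3 SD below its plate's average and above zero; inconclusive = below that plate limit but binding exactly zero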;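 also: hits lower antibody fragment binding to DSG3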
# TbMetRS inhib = Trypanosoma brucei MetRS inhibition. inhibition, % at 11.9 µM. actives 0.4% (n = 360,000). purified T. brucei MetRS, ATP depletion, Kinase-Glo luminescence;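 active = inhibition above a per-plate cutoff of the control wells' mean inhibition plus 3 SD, cut at about 5.5% in these data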;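 also: 0% = DMSO wells median and 100% = median of wells with control inhibitor compound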
#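 Material – parasite MetRS enzyme · Medium – HEPES-MgCl2-KCl buffer plus DTT, spermine, BSA, pyrophosphatase · Reagent – ATP, methionine and E. coli bulk tRNA substrates · Times – 15 min enzyme-compound preincubation, 2 h reaction, 10 min detection, 25 °C · Measured by – luminescence of leftover ATP · Evaluation – percent inhibition relative to median high and low control wells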
# Rce1 inhib = inhibitors of yeast Ras-converting enzyme; calls only; Q03530; AID 2563; yeast membranes, quenched prenylated peptide cleavage fluorescence; actives 0.27% (n = 290,000);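 active = fall in fluorescence gain of 50% or more versus controls, with final raw signal at or below 3038400; inconclusive = same 50% fall but final raw signal above 3038400; inactive = fall in fluorescence gain under 50%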;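 also: plate controls were neutral control wells for no effect and wells lacking membranes for full effect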
# Target sequence (Q03530 whole entry, looked up): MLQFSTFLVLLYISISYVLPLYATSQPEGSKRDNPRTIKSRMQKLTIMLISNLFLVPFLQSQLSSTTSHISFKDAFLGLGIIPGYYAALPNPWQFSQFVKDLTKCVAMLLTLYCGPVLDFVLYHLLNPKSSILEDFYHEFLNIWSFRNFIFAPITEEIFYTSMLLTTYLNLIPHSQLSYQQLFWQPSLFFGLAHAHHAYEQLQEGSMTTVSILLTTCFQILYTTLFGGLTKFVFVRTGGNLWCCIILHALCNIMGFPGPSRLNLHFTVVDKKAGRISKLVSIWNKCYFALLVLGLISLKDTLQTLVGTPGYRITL
# NadD block = NadD (S. aureus) enzyme inhibition | actives 0.78% (n = 360,000) | inhibition, % at 20 µM | purified NadD enzyme, colorimetric absorbance read-out | AID 602399; in the data active = inhibition above about 26%
# HCV core dimer = HCV core protein dimerization inhibition; actives 0.33% (n = 300,000); inhibition, % at 5 µM; AID 1899; TR-FRET GST/Flag-core106 dimerization, 1536-well;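 active = inhibition above the mean of all tested compounds plus 3 SD, set per screening campaign, cut at about 45% in these data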
#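 assay system = GST-tagged and Flag-tagged HCV core protein residues 1-106 | controls = unlabelled core106 and no-GST-core106 wells | incubation = compound-protein-antibody incubation 4 h at 22.5 °C | probe or stimulus = Eu donor and XL665 acceptor anti-tag antibodies | read-out = % inhibition based on acceptor/donor emission ratio | signal = TR-FRET 671 and 617 nm emission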
# NadD inh conf = confirmation of Staphylococcus aureus NadD inhibitors | purified S. aureus NadD, colorimetric enzyme assay | shares compounds with NadD block | inhibition, % at 20 µM | actives 13% (n = 2,000) | AID 624309; in the data active = inhibition mostly above about 42%, no sharp cut-off; inactive = mostly below about 42%
# * hit, by the source's call; i = inactive; u = inconclusive; x = no result given. Shown are actives, neighbours in structure and some others; about 1.9% of the full set was active somewhere.
SMILES,Pemphigus Ab inh,TbMetRS inhib,Rce1 inhib,NadD block,HCV core dimer,NadD inh conf
O=C(COc1ccc(/C=N/NC(=O)c2ccncc2)cc1)Nc1cccc([N+](=O)[O-])c1,96,-1,i,2,4,x
Cc1cc(/C=C(\C#N)c2nc3ccccc3[nH]2)c(C)n1C,91,1,i,9,-15,x
Cc1cc(Br)c2nc(-c3ccccc3)c(Cc3cccc(Cl)c3)n2c1,x,0,x,31*,x,17
COc1ccc(NC(=O)c2cc(-c3ccco3)nc3ccccc23)cc1S(=O)(=O)N1CCOCC1,86,-1,i,30*,81*,67*
CCN(CCCNC(=O)C1CCC(=O)N1Cc1ccc(C)cc1)c1cccc(C)c1 (configuration not stated),107,-1,i,-3,-7,x
N#C/C(=C\c1c[nH]c2ccccc12)C(=O)Nc1ncc(Cc2ccc(Cl)cc2Cl)s1,96,0,i,38*,14,-5
COc1ccc(C(=O)NCc2ccc3c(c2)cc(C)n3C)cc1OC,109,2,i,12,13,x
CCSc1nc2c(c(=O)[nH]1)C(c1ccncc1)C(C(=O)OC)=C(C)N2 (configuration not stated),106,0,i,2,0,x
COc1cccc(NC(=O)/C=C/c2ccc(S(=O)(=O)N3CCOCC3)cc2)c1,73*,0,x,-5,x,x
CCOC(=O)c1c(-c2ccccc2)csc1NC(=O)/C(C#N)=C\c1ccc(O)c(OC)c1,x,0,x,35*,x,24
C[C@H]1COC(=O)[C@@H](Cc2ccc(F)cc2)CC/C=C/C[C@H](CC(=O)N(CCO)Cc2ccccc2)C(=O)N1,106,0,x,-4,x,x
Cc1nn(CCc2nn[nH]n2)c2nc(-c3ccc(Br)cc3)cc(C(F)(F)F)c12,116,0,i,28*,21,42
COc1cc(-c2ccc(Nc3ccccc3C(=O)O)c(OC)c2)ccc1Nc1ccccc1C(=O)O,56,0,x,50*,x,45
Cc1ccc(S(=O)(=O)Nc2ccc(Nc3nccn4c(-c5ccccc5Oc5ccccc5)cnc34)cc2)cc1,x,0,x,36*,x,64*
COc1ccccc1NS(=O)(=O)c1cc(NC(=O)C2CCC2)ccc1N1CCCCC1,91,0,i,20,12,x
Nc1ccc2nc(-c3ccc(N)c(Cl)c3)[nH]c2c1,94,1,i,41*,-29,18
Cc1cccc(C)c1NC(=O)CN1CCC(Cc2ccccc2)CC1,x,0,x,-3,x,x
Cc1ccc([N+](=O)[O-])cc1S(=O)(=O)Nc1cccc(-c2ccc(N3CCCC3)nn2)c1,89,0,i,44*,25,55*
c1cc2c(c(CC3CO3)c1CC1CO1)OCCOCCOCCOCCO2 (configuration not stated),101,0,x,-5,x,x
c1csc(C2Nc3cccc4cccc(c34)N2)c1,79,0,i,31*,-1,x
Cc1c(C(=O)OC/C(O)=C(\C#N)c2nc3ccccc3[nH]2)oc2ccc(Br)cc12,101,0,i,43*,8,4
Cc1ccc(Nc2nnc(C3C(=O)N(C)C4(C)CC3c3cc(Br)ccc3O4)s2)cc1 (configuration not stated),97,3,i,28*,15,4
Cc1ccc(C)c(Cn2nnc3c(=O)[nH]c(C4CCCN(S(=O)(=O)Cc5ccccc5)C4)nc32)c1 (configuration not stated),100,1,i,13,10,x
Cc1ccc(NC(=O)CN2C(=O)S/C(=C\c3cccn3-c3cccc(C(=O)O)c3)C2=O)c(C)c1,135,-1,i,40*,23,5
CC(C)c1ccc(C(=O)NNC(=O)C2CC=CCC2C(=O)O)cc1 (configuration not stated),x,0,i,4,-5,x
CCOC(=O)c1ccc(N=c2scc(C)n2CC)cc1,98,0,i,6,-11,x
COc1ccc2oc(=O)c(NC(=O)C3CCCCC3)cc2c1,104,0,i,0,-2,x
Cc1ccccc1N1CCN(CCN2C(=O)CC(=C3c4ccccc4-c4ccccc43)C2=O)CC1,88*,-1,x,31*,4,39
Cc1ccc(-n2nc3c(c2NC(=O)/C=C\c2ccc4c(c2)OCO4)CSC3)cc1,87,1,i,41*,39,62*
